Experimental findings from publication PMC6945494 (Biomaterials, 2019) are described below.

In brackets after ≈: the same amount, converted by molar mass. Where two headings read alike, the source gives them in different places.

Data set [1] has as its system MDM. Kind of data set: MTT cell viability assay in MDM. The data set is classed as cell-based, human. To be noted: for effect on mitochondrial reductase activity (MTT): 10–400 μM. (In general: Formazan colour is commonly taken as a measure of viable cells.)
Data set [2] can be described thus: Solubility in water and 1-octanol. The data set is classed as physicochemical. A digest of the protocol:
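Excess test compound or parent nucleoside was added to water or 1-octanol to give saturated solutions. These were mixed 24 h at room temperature, then centrifuged at 14,000 × g for 10 min to remove undissolved drug. Supernatant concentration was quantified by UPLC-TUV.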

Data set [3] can be described thus: Plasma stability, animal plasma. It counts as in vitro ADME, rat, mouse. Conditions: rodent, dog, rabbit and monkey plasma, after 24 h at 37 °C. An outline of the steps: (§1)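 Plasma (100 μL) was spiked with 1 μM test compound at 37 °C. It was stopped at 0, 2, 6 and 24 h with 1 mL methanol and 3 min vortexing. Heat-inactivated plasma under identical conditions separated chemical from enzymatic loss. After centrifugation at 15,000 g for 10 min, supernatant was diluted in 80% methanol with internal standard. Analysed by UPLC-MS/MS.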

A short description of data set [4]: Plasma stability, human plasma. The data set is classed as in vitro ADME. Conditions: 37 °C; for chemical stability in plasma: up to 24 h, 1 μM. An outline of the steps:
as §1

Data set [5] is described as follows: Prodrug chemical stability at acid, alkaline and neutral pH. It counts as physicochemical. To be noted: room temperature; for prodrug degraded: after 24 h.
Data set [6] deals with HIV-1ADA. The experiment in a line: EC50 by HIV-1 RT activity in MDM. Conditions: read-out: EC50 (HIV-1 RT activity). The data set is classed as cell-based.
The nature of data set [7]: Pharmacokinetics and biodistribution after a single IM injection. It counts as in vivo, Sprague Dawley rats. To be noted: rat.
The subject of the next data set is HIV-1NL4–3-eGFP. Kind of data set: microbe, parasite or virus in culture. The data set is classed as cell-based. Conditions: Human immunodeficiency virus 1, T-cell, 240 h, read-out: EC50 (RT activity).
For data set [8], the system named is HIV-1ADA. The experiment in a line: Long-term antiretroviral efficacy in MDM. It counts as cell-based. A digest of the protocol:
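Human monocytes from leukapheresis, purified by elutriation and differentiated 7 days in DMEM with 10% heat-inactivated human serum and 1000 U/mL MCSF. MDM were exposed to 100 μM test compound for 8 h, washed, and kept drug-free with half-media changes every other day. On days 1–30 they were challenged with HIV-1ADA at MOI 0.1 for 16 h. RT activity in fluids on day 10; PFA-fixed cells stained for p24.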

For data set [9], the system named is MDM. Kind of data set: Cellular drug uptake and retention in MDM. It counts as cell-based, human.

For orientation: aqueous solubility means the concentration that dissolves in the medium under given conditions. The term EC50 denotes the concentration at which the effect is half-maximal. Take `CCCCCCCCCCCCCCCCCCCCCCOC(=O)[C@H](Cc1ccccc1)NP(=O)(OC[C@@H]1O[C@H](n2cc(F)c(N)nc2=O)CS1)Oc1ccccc1` (stereo partly drawn) [M2FTC]: in the data set on CEM-ss CD4+ T-cells, the “concentration not affecting cell viability (LiveDead staining)” value was at most 200 µM. Also, in the data set with MDM [1], the “effect on mitochondrial reductase activity (MTT)” value is “No effects”. Moreover, in the data set with MDM [1] (24 h treatment), the “non-cytotoxic concentration (MTT)” value was at most 100 µM. The “effect on cell viability (MTT)” value in the data set with MDM [1] (above 100 μM) was “slight reduction in cell viability”. Moreover, in data set [2] (1-octanol), the “fold improvement in octanol solubility compared to FTC” value is 90 fold. The octanol solubility in [2] (1-octanol, saturated solution mixed 24 h) worked out at 87.56 ± 0.236 mg/mL. For the same compound, the “fold decrease in aqueous solubility compared to FTC” value in data set [2] (water) was determined as 4000 fold. Besides, the aqueous solubility in data set [2] (water, saturated solution mixed 24 h) is 0.0366 ± 0.0093 mg/mL (≈ 0.0426 mM). For the same compound, the “degradation in plasma (in words)” value in data set [3] is listed as “high”. For the same compound, the “chemical stability in plasma” value in data set [4] (heat inactivated human plasma) and in data set [4] (normal human plasma) was “over 90%” in each case. The “plasma stability (in words)” value in data set [4] (normal and heat inactivated human plasma, over 24 h) is listed as “remained stable”. The prodrug degraded in data set [5] (acidic pH (0.1 M HCl)) and in data set [5] (alkaline pH (0.1 M NaOH)) was 10% each time. In data set [5] (neutral pH (water)), the “chemical stability at neutral pH” value is “stable over 7 days”. In the data set on HIV-1ADA [6] (HIV-1ADA in MDM, MOI 0.1, 10 days), the EC50 was found to be 0.11 nM.

As usually defined, the solubility is how much of the substance goes into solution per volume. Usually inhibition stands for the change of the read-out against control, counted positive when it falls. As to `Nc1nc(=O)n([C@@H]2CS[C@H](CO)O2)cc1F` [FTC, emtricitabine], in [7] (male, Sprague Dawley, whole blood, intramuscular, 45 mg/kg FTC-equivalent), the concentration at 7 days is below 2 ng/mL. Further, the “drug concentrations in blood and tissues over time (in words)” value in [7] (single IM 45 mg/kg) is listed as “declined to undetectable levels within a day”. Besides, in [7] (single IM 45 mg/kg FTC equivalents, day 28 / one month), the “FTC-TP levels in lymph node and spleen cells” value is reported as “undetectable levels”. The “drug levels in tissues (in words)” value in [7] (single IM 45 mg/kg, lymph nodes, spleen, liver) is given as “rapidly fell below the limit of quantitation”. The “concentration not affecting cell viability (LiveDead staining)” value in the data set on CEM-ss CD4+ T-cells (human) is at most 200 µM. Moreover, the “effect on mitochondrial reductase activity (MTT)” value in the data set with MDM [1] was “No effects”. For the same compound, the results for the solubility at 24 h in data set [2] (1-octanol) and in data set [2] (water) were 0.97 ± 0.027 mg/mL (≈ 3.92 mM) and 143 ± 11.2 mg/mL (≈ 578 mM), respectively. Moreover, the EC50 with HIV-1NL4–3-eGFP was determined as 25.7 nM; in the data set with HIV-1ADA [6] (Human immunodeficiency virus 1, 240 h), 0.5 nM. For the same compound, in the data set with HIV-1ADA [8] (Human immunodeficiency virus 1, 8 h, read-out: protection (viral inhibition)), the inhibition at 100 µM stood at 40%. Moreover, the viral inhibition result with HIV-1ADA [8] (MDM, single 8 h treatment 100 μM, challenge at time points later than day one) is “no viral inhibition”. Further, the “intracellular drug concentration (uptake)” value in the data set with MDM [9] (100 μM, over 8 h) is recorded as below 0.1 nmoles/10^6 cells. For the same compound, in the data set with MDM [9] (at 8 h), the “intracellular drug (retention)” value was “undetectable”.
